Assay results gathered from unrelated publications.
Compare with care: the assays were run in different laboratories.
Ribonuclease H1: Ribonuclease H1 (Homo sapiens, UniProt O60930)
CNR2: Cannabinoid receptor 2 (CNR2, Homo sapiens, UniProt P34972)
F10: Coagulation factor X (F10, Homo sapiens, UniProt P00742)

Structure (SMILES)	target	observed	mode	technique	notes	quantity	value
O=c1c(-c2ccccc2)c(O)c2cc(-c3cccc(-c4ccccc4)c3)cnc2n1O	Ribonuclease H1	enzyme activity	inhibitor			IC50	> 10 µM
CCCCC/C=C\C/C=C\C/C=C\Cc1ccccc1CCCC(=O)N[C@H](C)CO	CNR2	β-arrestin recruitment	agonist			EC50	14.7 nM
C[C@H](NC(=O)[C@H](CCC(N)=O)NC(=O)CCCCNC(=N)N)C(=O)N[C@@H](CCCNC(=N)N)C(=O)c1nc2ccccc2s1	F10	cell-free assay				Ki	85 nM
COc1cc2c(cc1OC)CN(CCc1ccc(NC(=O)c3cccc4c(=O)c5cccc(OC)c5[nH]c34)cc1)CC2	D(1B) dopamine receptor (DRD5, Homo sapiens, UniProt P21918)	cell-free assay				Ki	> 10000 nM
CS(=O)(=O)N[C@@H](CCC(N)=O)C(=O)N[C@@H](Cc1ccccc1)C(=O)N[C@@H](CCCNC(=N)N)C(=O)c1nc2ccccc2s1	F10	cell-free assay				Ki	16 nM
CC(C)(NC(=O)c1nn(CC2CCCC2)c2ccccc12)c1cccc(C(N)=O)c1	CNR2	ligand displacement		radioligand	cell membranes	Ki	110 nM
CCCC[C@H](NC(C)=O)C(=O)N[C@H]1CC(=O)NCCCC[C@@H](C(=O)N2CCC[C@@H]2C(=O)N[C@@H](C(=O)N2CCC[C@@H]2C(N)=O)C(C)C)NC(=O)[C@H](Cc2c[nH]c3ccccc23)NC(=O)[C@H](CCCNC(=N)N)NC(=O)[C@@H](Cc2ccccc2)NC(=O)[C@@H]2CCCN2C1=O	Melanocortin receptor 5 (MC5R, Homo sapiens, UniProt P33032)	cAMP	agonist			EC50	0.391 nM
CC[C@H](C)[C@@H](C(=O)N1CCC[C@H]1c1nccs1)N(C)C(=O)[C@H](CC(C)C)N(C)C(=O)[C@H](Cc1ccc(OC)cc1)N(C)C(=O)/C=C(\C)OC	CNR2	ligand displacement		radioligand		IC50	6.1 µM
N#CC(C#N)=Cc1ccc([N+](=O)[O-])c(O)c1	Casein kinase I isoform alpha (CSNK1A1, Homo sapiens, UniProt P48729)	binding		SPR		Kd	> 50 µM
CC(C)(C#N)CCCn1nc(C(=O)NC(C)(C)c2cccc(C(N)=O)c2)c2ccccc21	CNR2	ligand displacement		radioligand	cell membranes	Ki	130 nM
O=C1Cc2cc(-c3ccco3)ccc2C(=O)N1O	Ribonuclease H1	enzyme activity	inhibitor			IC50	2.39 µM
CCCCC/C=C\[C@H](C)/C=C\C/C=C\Cc1ccccc1CCCC(=O)N[C@H](C)CO	CNR2	cAMP	agonist			EC50	751 nM
CC(C)(NC(=O)c1nn(CCCCCF)c2ccccc12)c1cccc(C(N)=O)c1	CNR2	ligand displacement		radioligand	cell membranes	Ki	130 nM
CCCCC/C=C\[C@H](C)/C=C\C/C=C\Cc1ccccc1CCCC(=O)OC(CO)CO	CNR2	β-arrestin recruitment	agonist			EC50	4180 nM
c1cncc([C@@H]2CCCN2)c1	Neuronal acetylcholine receptor; alpha2/beta2 (Rattus norvegicus, UniProt P12389+P12390)	cell-free assay		radioligand		Ki	87.1 nM
CCCCCn1nc(C(=O)NC(C)(C)c2cccc(C(N)=O)c2)c2ccccc21	CNR2	ligand displacement		radioligand	cell membranes	Ki	250 nM
CCCCCc1ccccc1C/C=C\C/C=C\C/C=C\CCCC(=O)N[C@H](C)CO	CNR2	β-arrestin recruitment	agonist			EC50	436 nM
